This note sets out measurements from ChEMBL document CHEMBL2057155, “Synthesis of betulinic acid derivatives as entry inhibitors against HIV-1 and bevirimat-resistant HIV-1 variants” (Bioorg Med Chem Lett, 2012).

In data set [1] the test system is Human immunodeficiency virus 1. In words: Antiviral activity against HIV1 NL4-3 harboring QVT motif of Gag SP1 V370A mutant infected in human TZM-bl cells by fluorescence assay relative to wild type HIV1 NL4-3. It is filed as functional. The essentials: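 Single-round infection of TZM-bl cells with HIV-1 NL4-3 or the NL4-3 V370A mutant. Tat-driven luciferase expression after viral entry was the read-out. Inhibition was taken as the reduction in luciferase signal relative to infected controls without compound, expressed as relative fluorescence units.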

Data set [2] deals with Human immunodeficiency virus 1. The data set is described as follows: Ratio of EC50 for bevirimat-resistant HIV1 NL4-3 harboring QVT motif of Gag SP1 V370A mutant to EC50 for wild type HIV1 NL4-3. It is filed as functional. In short, it runs like this:
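Multi-cycle viral replication assay in MT4 cells infected with wild-type HIV-1 NL4-3 or the V370A Gag variant. EC50 was determined against each virus, and the fold ratio was taken as mutant EC50 over wild-type EC50.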

The nature of data set [3]: Cytotoxicity against human TZM-bl assessed as cell viability at 4 uM after 2 days. It is filed as cell-based. The note with it: 48 h. The essentials: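 Toxicity to TZM-bl cells was checked within the single-cycle infection assay at 4 μM.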
The test system of data set [4] is Liver microsomes. In words: Half life in human liver microsomes at 1 uM. Background: Microsomes from liver hold many membrane-bound enzymes, among them those of drug oxidation.
Data set [5] can be described thus: Cytotoxicity against human MT4 assessed as cell viability after 2 days. Type of data set: cell-based. The note with it: MT4 cells, read-out: TD50.
Data set [6] deals with Human immunodeficiency virus 1. The data set is described as follows: Antiviral activity against HIV1 NL4-3 infected in human TZM-bl cells assessed as reduction in luciferase gene expression by luminescence assay. It is filed as functional, organism-based. The note with it: Human immunodeficiency virus 1, NL4-3, TZM-bl. In short, it runs like this: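 Single-cycle HIV-1 NL4-3 infection of TZM-bl cells; HIV-1 tat-driven luciferase expression after viral entry read as the measure of inhibition. […] control is NL4-3 infection without compound. Values are the mean of two or more independent experiments with standard deviation.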

For data set [7], the system named is Human immunodeficiency virus 1. In words: Antiviral activity against bevirimat-resistant HIV1 NL4-3 harboring QVT motif of Gag SP1 V370A mutant infected in human MT4 cells assessed as reduction of viral p24 level cells […] relative to wild type HIV1 NL4-3 after 4 days by ELISA. It is filed as functional, organism-based. The note with it: Human immunodeficiency virus 1, NL4-3, MT4, 96 h. (An ELISA detects its analyte on a solid surface through an enzyme-linked reagent.)

The test system of data set [8] is Human immunodeficiency virus 1. In words: Antiviral activity against wild type HIV1 NL4-3 infected in human MT4 cells assessed as reduction of viral p24 level cells […] relative to wild type HIV1 NL4-3 after 4 days by ELISA. It is filed as functional, organism-based. The note with it: Human immunodeficiency virus 1, NL4-3, MT4, 96 h.
The test system of data set [9] is Liver microsomes. The note with it: human, 1 µM.
The subject of data set [10] is Human immunodeficiency virus 1. The data set is described as follows: Antiviral activity against bevirimat-resistant HIV1 NL4-3 harboring QVT motif of Gag SP1 deltaT371 mutant infected in human MT4 cells assessed as reduction of viral p24 level cells […] relative to wild type HIV1 NL4-3 after 4 days by ELISA. Type of data set: functional, organism-based. The note with it: Human immunodeficiency virus 1, NL4-3, MT4, 96 h. In short, it runs like this: (§1)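 Multi-cycle viral replication assay in MT4 cells, run in parallel against wild-type NL4-3 and NL4-3 variants carrying V370A, ΔV370 or ΔT371 in Gag.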

Data set [11] deals with Human immunodeficiency virus 1. The data set is described as follows: Antiviral activity against bevirimat-resistant HIV1 NL4-3 harboring QVT motif of Gag SP1 deltaV370 mutant infected in human MT4 cells assessed as reduction of viral p24 level cells […] relative to wild type HIV1 NL4-3 after 4 days by ELISA. It is filed as functional, organism-based. The note with it: Human immunodeficiency virus 1, NL4-3, MT4, 96 h. The essentials: as §1

pEC50: −log10 of the molar value.

`C=C(C)[C@@H]1CC[C@]2(C(=O)NCCCCCCCCC(=O)N[C@@H](CCC(N)=O)C(=O)OC)CC[C@]3(C)[C@H](CC[C@@H]4[C@@]5(C)CC[C@H](O)C(C)(C)[C@@H]5CC[C@]43C)[C@@H]12`: in [1], the “fold change (FC)” value amounted to 2. The “Ratio EC50” value in data set [2] turned out to be 5. Moreover, in data set [3], the Activity entry is “Non-toxic”. The same molecule showed a t1/2 with Liver microsomes [4] of 30.13 min. Moreover, the CC50 at 48 h in [5] was 4800 nM. Moreover, the pEC50 was 7.05 in data set [6], 7.70 in data set [7] and 5.76 in data set [8]. In the data set with Liver microsomes [9], this molecule showed a CLH of 230 µL/min/mg.
Turning to `C=C(C)[C@@H]1CC[C@]2(C(=O)NCCCCCCCCC(=O)N[C@@H](CCC(N)=O)C(=O)OCc3ccccc3)CC[C@]3(C)[C@H](CC[C@@H]4[C@@]5(C)CC[C@H](O)C(C)(C)[C@@H]5CC[C@]43C)[C@@H]12`, the “fold change (FC)” value in data set [1] is reported as 2. For the same molecule, the “Ratio EC50” value in data set [2] came to 5. Further, in data set [3], the Activity result is on record as “Non-toxic”. In addition, the t1/2 in the data set on Liver microsomes [4] turned out to be 41.01 min. Further, the pEC50 is 7.59 in [10]; 7.64 in [11]; 6.92 in [6]; 7.30 in data set [7]; 6.72 in data set [8]. The CC50 at 48 h in data set [5] was 15000 nM. The CLH in the data set with Liver microsomes [9] came to 169 µL/min/mg.
Turning to `C=C(C)[C@@H]1CC[C@]2(C(=O)NCCOCCOCCNC(=O)C(C)C)CC[C@]3(C)[C@H](CC[C@@H]4[C@@]5(C)CC[C@H](O)C(C)(C)[C@@H]5CC[C@]43C)[C@@H]12`, the Activity result in data set [3] was “Non-toxic”. Besides, in [6], the pEC50 is < 5.40.
The matching figures for `C=C(C)[C@@H]1CC[C@]2(C(=O)NCCOCCOCCNC(=O)Cc3nnn[nH]3)CC[C@]3(C)[C@H](CC[C@@H]4[C@@]5(C)CC[C@H](O)C(C)(C)[C@@H]5CC[C@]43C)[C@@H]12`: “Non-toxic” and < 5.40.
As for `COC(=O)[C@H](CCC(N)=O)NC(=O)CCCCCCCCNC(=O)[C@]12CC[C@@H](C(C)C)[C@@H]1[C@H]1CC[C@@H]3[C@@]4(C)CC[C@H](O)C(C)(C)[C@@H]4CC[C@@]3(C)[C@]1(C)CC2`, the “Ratio EC50” value in data set [2] came out at 5. In data set [3], the Activity result is “Non-toxic”. Also, the t1/2 with Liver microsomes [4] is 31.64 min. The CC50 at 48 h in [5] stood at 4600 nM. Further, the pEC50 was 7.30 in data set [6], 7.70 in data set [7] and 6.24 in data set [8]. The CLH in the data set with Liver microsomes [9] worked out at 219 µL/min/mg.
In the case of `CC(C)[C@@H]1CC[C@]2(C(=O)NCCCCCCCCC(=O)N[C@@H](CCC(N)=O)C(=O)O)CC[C@]3(C)[C@H](CC[C@@H]4[C@@]5(C)CC[C@H](O)C(C)(C)[C@@H]5CC[C@]43C)[C@@H]12`, the “Ratio EC50” value in data set [2] was 5. For the same molecule, in [3], the Activity result is “Non-toxic”. In the data set on Liver microsomes [4], the t1/2 is on record as 24.75 min. Also, the CC50 at 48 h in data set [5] turned out to be 18600 nM. Moreover, the pEC50 in [6] is 7.40; in data set [7], 6.62; in data set [8], 6.08. The same molecule had a CLH with Liver microsomes [9] of 280 µL/min/mg.
As for `C=C(C)[C@@H]1CC[C@]2(C(=O)NCCCCCCCNC(=O)[C@H](CCC(N)=O)NC(=O)OC(C)(C)C)CC[C@]3(C)[C@H](CC[C@@H]4[C@@]5(C)CC[C@H](O)C(C)(C)[C@@H]5CC[C@]43C)[C@@H]12`, the “Ratio EC50” value in data set [2] came to 5. Besides, the Activity entry in [3] is recorded as “Non-toxic”. The molecule also gave a t1/2 in the data set with Liver microsomes [4] of 18.93 min. Further, the CC50 at 48 h in data set [5] was found to be 7400 nM. Besides, the pEC50 in [6] was 7.40; in [7], 7.05; in [8] it was 6.44. The CLH in the data set with Liver microsomes [9] was found to be 366 µL/min/mg.
`C=C(C)[C@@H]1CC[C@]2(C(=O)NCCCCCCCNC(C)=O)CC[C@]3(C)[C@H](CC[C@@H]4[C@@]5(C)CC[C@H](O)C(C)(C)[C@@H]5CC[C@]43C)[C@@H]12`: the “fold change (FC)” value in data set [1] was 2. Moreover, the Activity result in data set [3] is “Non-toxic”. Moreover, the t1/2 in the data set with Liver microsomes [4] is listed as 25.48 min. Besides, the pEC50 was 7.57 in [10]; 8.22 in data set [11]; 7.10 in [6]; 6.72 in data set [7]; 6.92 in data set [8]. Also, the CC50 at 48 h in [5] was determined as 12600 nM. For the same molecule, in the data set on Liver microsomes [9], the CLH worked out at 272 µL/min/mg.
Regarding `C=C(C)[C@@H]1CC[C@]2(C(=O)O)CC[C@]3(C)[C@H](CC[C@@H]4[C@@]5(C)CC[C@H](OC(=O)CC(C)(C)C(=O)O)C(C)(C)[C@@H]5CC[C@]43C)[C@@H]12` [BEVIRIMAT], the pEC50 in [10], in data set [11] and in data set [7] was < 5.40 each time. Besides, the CC50 at 48 h in data set [5] is > 10000 nM.
For `Cc1cc(/C=C/C#N)cc(C)c1Nc1ccnc(Nc2ccc(C#N)cc2)n1` [RILPIVIRINE], the CC50 at 48 h in data set [5] was > 100 nM.

The term pEC50 denotes the EC50 on a negative log10 scale, so that one unit is a factor of ten.
